Consider four compounds from ChEMBL document CHEMBL1938392, “N-Amino acid linoleoyl conjugates: anti-inflammatory activities” (Bioorg Med Chem Lett, 2012).

Calls of active or inactive are those of the source. The calls are words filed in the database; no cut-off is given here. Some results are limits rather than exact numbers.

For data set [1], the system named is RAW264.7. The data set is described as follows: Antiinflammatory activity in TNFalpha-stimulated mouse RAW264.7 cells assessed as PGJ level at 1 uM after 20 hrs by ELISA. The data set is classed as functional. An outline of the steps: (§1)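 Mouse RAW264.7 macrophages were grown in DMEM with 10% FBS and passaged by scraping without trypsin. Cells were seeded at 50,000 per well in DMEM+FCS with TNFα (10 nM) and incubated 20 hrs at 37°C, 5% CO2. Medium was then changed to serum-free DMEM, cells were treated for 2 hrs, and PGJ in the medium was measured by ELISA. DMSO was the vehicle control.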

Data set [2] has as its system RAW264.7. The data set is described as follows: Antiinflammatory activity in TNFalpha-stimulated mouse RAW264.7 cells assessed as PGJ level at 10 uM after 20 hrs by ELISA. The data set is classed as functional. An outline of the steps: as §1
For orientation: ELISA stands for enzyme-linked immunosorbent assay.

The subject of data set [3] is RAW264.7. The data set can be described thus: Antiinflammatory activity in TNFalpha-stimulated mouse RAW264.7 cells assessed as PGJ level at 0.3 uM after 20 hrs by ELISA. It is filed as functional. An outline of the steps:
as §1

The subject of data set [4] is RAW264.7. The data set is described as follows: Antiinflammatory activity in TNFalpha-stimulated mouse RAW264.7 cells assessed as PGJ level at 3 uM after 20 hrs by ELISA. The data set is classed as functional. The gist of the method:
as §1

Data set [5] relates to RAW264.7. The data set is described as follows: Antiinflammatory activity in TNFalpha-stimulated mouse RAW264.7 cells assessed as reduction in cell count at 1 uM after 20 hrs relative to control. It is filed as functional. More on the design: scale not given: the % may be the effect or the level left. The gist of the method:
(§2)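 RAW264.7 cells were kept in DMEM/10% FBS and subcultured by scraping. They were plated at 50,000 per well with TNFα (10 nM) for 20 hrs at 37°C, 5% CO2, then switched to serum-free DMEM for 2 hrs of treatment. Cell numbers were compared with the vehicle control.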

Data set [6] concerns RAW264.7. The data set is described as follows: Antiinflammatory activity in TNFalpha-stimulated mouse RAW264.7 cells assessed as reduction in cell count at 3 uM after 20 hrs relative to control. The data set is classed as functional. More on the design: scale not given: the % may be the effect or the level left. The gist of the method: as §2
Data set [7] deals with RAW264.7. The data set can be described thus: Antiinflammatory activity in TNFalpha-stimulated mouse RAW264.7 cells assessed as reduction in cell count at 10 uM after 20 hrs relative to control. It is filed as functional. Details: scale not given: the % may be the effect or the level left. An outline of the steps:
as §2

Data set [8] deals with RAW264.7. The data set can be described thus: Cytotoxicity in mouse RAW264.7 cells assessed as decrease in cell viability at 0.3 to 10 uM after 20 hrs. The settings on record: raw264.7, 20 h. The data set is classed as cell-based.
The subject of data set [9] is RAW264.7. The data set can be described thus: Antiinflammatory activity in TNFalpha-stimulated mouse RAW264.7 cells assessed as reduction in cell count at 0.3 uM after 20 hrs relative to control. More on the design: scale not given: the % may be the effect or the level left. The data set is classed as functional. An outline of the steps:
as §2

The subject of data set [10] is RAW264.7. The data set can be described thus: Antiinflammatory activity in TNFalpha-stimulated mouse RAW264.7 cells assessed as cell count at 0.3 uM after 20 hrs relative to control. The data set is classed as functional. The gist of the method: as §2
Data set [11] relates to RAW264.7. The data set can be described thus: Antiinflammatory activity in TNFalpha-stimulated mouse RAW264.7 cells assessed as PGJ level at 0.5 uM after 20 hrs by ELISA. It is filed as functional. An outline of the steps: as §1
In data set [12] the test system is Mus musculus. The data set can be described thus: Antiinflammatory activity in mouse peritonitis model assessed as accumulation of PGJ per 10^3 peritoneal cells at 0.3 to 20 mg/kg, po after 3 hrs by ELISA. The data set is classed as functional, organism-based. An outline of the steps:
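Mice were dosed by mouth in safflower oil (0.3–20 mg/kg); the safflower oil vehicle served as control. After 30 min they received 1 ml of 8% thioglycollate medium i.p. Peritoneal cells were harvested, cultured for 18 hrs, and PGJ in the medium was measured by ELISA. N=4.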

Data set [13] concerns Mus musculus. The data set can be described thus: Antiinflammatory activity in po dosed mouse peritonitis model assessed as inhibition of thiglycollate-induced migration of leukocytes into the peritoneal cavity administered 30 mins prior to thiglycollate-challenge. The data set is classed as functional. The gist of the method:
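Oral doses of 0.3–20 mg/kg in safflower oil were given to mice; controls received safflower oil. Thirty minutes later, 1 ml of sterile-filtered 8% thioglycollate medium was injected i.p. After 3 hrs, peritoneal cells were harvested, erythrocytes were lysed for 2 min, cells were resuspended in PBS/BSA, and differential leukocyte counts were made. N=8.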

Data set [14] relates to RAW264.7. The data set can be described thus: Antiinflammatory activity in TNFalpha-stimulated mouse RAW264.7 cells assessed as PGJ level at 2.5 uM after 20 hrs by ELISA. It is filed as functional. An outline of the steps:
as §1

Data set [15] deals with RAW264.7. The data set can be described thus: Antiinflammatory activity in TNFalpha-stimulated mouse RAW264.7 cells assessed as PGJ level at 5 uM after 20 hrs by ELISA. The data set is classed as functional. The gist of the method:
as §1

In the case of `CCCCC/C=C\C/C=C\CCCCCCCC(=O)N[C@@H](C)C(=O)O`, the Activity is less than 16 pg/mL with RAW264.7 [1]; 30.3 pg/mL in the data set with RAW264.7 [2]; less than 16 pg/mL with RAW264.7 [3]; less than 16 pg/mL with RAW264.7 [4]; 74.3% with RAW264.7 [5]; 68.5% in the data set with RAW264.7 [6]. Also, the Activity in the data set with RAW264.7 [7] is on record as 55.5%; with RAW264.7 [8], “Non-toxic”; with RAW264.7 [9], 55.6%.

Consider `CCCCC/C=C\C/C=C\C/C=C\C/C=C\CCCC(=O)NCC(=O)O` [ARACHIDONOYL GLYCINE], for which the Activity was less than 16 pg/mL in the data set on RAW264.7 [1] and 6847 pg/mL in the data set with RAW264.7 [2].

Regarding `CCCCC/C=C\C/C=C\CCCCCCCC(=O)N[C@H](C)C(=O)O`, the Activity in the data set on RAW264.7 [1] is 18 pg/mL; with RAW264.7 [2] it was 1580 pg/mL; in the data set with RAW264.7 [3] it was less than 16 pg/mL; in the data set on RAW264.7 [4], 233 pg/mL; in the data set with RAW264.7 [10] it was 136%; in the data set on RAW264.7 [5] it was 65.9%. The Activity is 33.9% in the data set on RAW264.7 [6], 30.5% in the data set with RAW264.7 [7] and “Non-toxic” with RAW264.7 [8].

In the case of `CCCCC/C=C\C/C=C\CCCCCCCC(=O)NCC(=O)O` [LINOLEOYL GLYCINE], the Activity in the data set on RAW264.7 [11] was less than 16 pg/mL; in the data set on RAW264.7 [1], 177 pg/mL; with RAW264.7 [14] it was 1843 pg/mL; in the data set with RAW264.7 [15], 3907 pg/mL; in the data set on RAW264.7 [2], 7315 pg/mL. For the same compound, the outcome in the data set on Mus musculus [12] was Active. Besides, the ED50 (usually the midpoint of the dose-response relation) with Mus musculus [13] is less than 0.3 mg/kg.
